Source: PubChem (several laboratories)
The list is not random: actives were taken first. Their share in the collection is about 1.9%.
proCasp7 act = counter-screen: procaspase-7 (human) activation; activation, % at 8.5 µM; recombinant procaspase-7, Ac-DEVD-pNA absorbance 405 nm; D23A/D198A/D206A triple mutant, cannot self-cleave; scale: DMSO 0, 5 µM enzyme 100; actives 0.093% (n = 330,000); P55210; AID 463210;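 active means percent activation above the screen-wide mean plus 3 SD, cut at about 25% in these data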
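Assay system – Uncleavable procaspase-7 mutant enzyme · Quantity – 2 µM procaspase-7 mutant as dispensed · Times – 1 h preincubation, 2 h reaction · Dosing – single nominal 8.5 µM compound dose, 0.8% DMSO final · Buffer or medium – Zinc-free 50 mM HEPES buffer, pH 7.4, with NaCl and Triton X-100 · Detection – Epi-absorbance of released pNA at 405 nm, two timepoints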
HIF act = HIF pathway transcriptional activation; U2OS HRE-luciferase reporter, luminescence; normalized: DMSO 0%, desferrioxamine 100%; activation, % at 7.5 µM (by protocol); actives 0.32% (n = 300,000);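 active means mean activation of at least 10% of the iron chelator positive control signal, with at least half of replicates also reaching 10%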
GAA850 FXN act = increases GAA850 frataxin promoter reporter activity | actives 0.56% (n = 360,000) | HEK293 lucGAA850 FXN promoter luciferase reporter, 24 h; percent of 10 µM SAHA response | activation, % at 6 µM;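 active means activation above the average of all compounds screened plus 3 SD, cutoff fixed separately per campaign, cut at about 7.5% in these data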;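 further: 0% = DMSO wells and 100% = 10 µM SAHA wells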
Neddylation inh = blocks human cullin neddylation | P61081+Q13564 | TR-FRET cullin neddylation, biochemical | inhibition, % at 25 µM | actives 0.58% (n = 360,000); in the data active means inhibition above about 36%
Target sequence (P61081 whole entry, looked up): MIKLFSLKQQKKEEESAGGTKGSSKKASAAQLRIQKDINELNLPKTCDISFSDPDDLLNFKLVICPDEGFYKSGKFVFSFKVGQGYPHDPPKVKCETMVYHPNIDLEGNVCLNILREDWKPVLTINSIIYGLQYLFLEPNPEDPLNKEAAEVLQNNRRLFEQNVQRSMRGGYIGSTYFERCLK
Target sequence (Q13564 whole entry, looked up): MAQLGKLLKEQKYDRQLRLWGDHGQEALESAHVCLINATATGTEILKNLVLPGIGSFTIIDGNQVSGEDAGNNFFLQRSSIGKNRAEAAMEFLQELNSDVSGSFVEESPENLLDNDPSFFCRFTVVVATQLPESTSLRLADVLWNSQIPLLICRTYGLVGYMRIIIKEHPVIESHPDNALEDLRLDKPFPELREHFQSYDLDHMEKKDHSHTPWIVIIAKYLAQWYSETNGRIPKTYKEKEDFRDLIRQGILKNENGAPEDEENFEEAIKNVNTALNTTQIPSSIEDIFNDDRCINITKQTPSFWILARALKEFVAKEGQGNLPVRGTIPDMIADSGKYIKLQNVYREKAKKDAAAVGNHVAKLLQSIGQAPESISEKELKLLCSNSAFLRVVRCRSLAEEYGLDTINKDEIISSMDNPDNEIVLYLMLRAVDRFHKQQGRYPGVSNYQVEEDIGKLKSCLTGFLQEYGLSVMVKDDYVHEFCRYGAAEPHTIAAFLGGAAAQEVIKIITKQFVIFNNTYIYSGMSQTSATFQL
Calb FLC = affects C. albicans growth with fluconazole; C. albicans CaCi-2 + fluconazole, Alamar Blue growth, 48 h; actives 0.57% (n = 300,000); AID 1979; growth inhibition, % (concentration not given with the values);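 active means growth inhibition above about 58% in most replicates, limit read from the data, passing the limit was not always enough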;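 further: all wells also contain fluconazole at 8 µg/ml as a sub-toxic cotreatment; 0% = median of DMSO wells and 100% = median of geldanamycin control wells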
procasp3 activ = procaspase-3 (human) activation. actives 0.11% (n = 330,000). activation, % at 8.5 µM. recombinant procaspase-3 D3A, Ac-DEVD-pNA absorbance 405 nm;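 active means activation above the mean of all tested compounds plus 3 SD, cut at about 21% in these data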;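 further: 0% = DMSO alone and 100% = DMSO wells spiked with extra 5 µM PC-3 D3A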
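Assay system – Procaspase-3 D3A mutant · Benchmarks – DMSO low control, extra-enzyme high control · Technique – 405 nm absorbance of p-nitroaniline, reads at 0 and 120 min · Doses – 8.5 µM nominal · Measure – % activation between DMSO and enzyme-spiked controls · Also added – Ac-DEVD-pNA chromogenic peptide substrate · Schedule – 1 h compound preincubation, 2 h substrate hydrolysis at 25 °C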
Neddyl conf = cullin neddylation inhibition, confirmation; shares compounds with Neddylation inh; AID 652217; TR-FRET cullin neddylation biochemical assay; calls only at 25 µM; actives 13% (n = 1,800); in the data active means inhibition above about 40%;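 further: neddylation substrate is the cullin 1 ring ligase complex with SKP2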
Starred values were filed as active, the others as inactive; ! = a repeat was not active.

Results for Cc1ccc(N=c2oc3cc(O)ccc3cc2C(N)=O)cc1 ?
proCasp7 act: -3; HIF act: 3; GAA850 FXN act: -7; Neddylation inh: 48*; Calb FLC: 0; procasp3 activ: -5

Results for CCOCCCn1c(C)nc2c(c1=O)c1nc3ccccc3nc1n2CCC1=CCCCC1 ?
proCasp7 act: 11; HIF act: 0; GAA850 FXN act: -1; Neddylation inh: 45*; Calb FLC: -8; procasp3 activ: 0; Neddyl conf: inactive

How did O=C(CNC(=O)c1ccccc1Br)N/N=C/c1ccccc1O do in these assays?
proCasp7 act: -1; HIF act: 3; GAA850 FXN act: -3; Neddylation inh: 40*; Calb FLC: 19; procasp3 activ: 8; Neddyl conf: inactive

How did CCOC(=O)c1cc2sccc2n1CC(=O)Nc1ccc(OC)cc1 do in these assays?
proCasp7 act: 5; HIF act: 36*; GAA850 FXN act: -2; Neddylation inh: -23; Calb FLC: -3; procasp3 activ: 3

What do the screens show for `CN(C)c1ccc(/C=C(\C#N)C(=O)NCc2ccco2)cc1`?
proCasp7 act: -14; HIF act: 4; Calb FLC: -3; procasp3 activ: -6

Results for CN1C(=O)C(C)(C)c2cc(S(=O)(=O)NCc3ccc(C(=O)NCc4ccco4)cc3)ccc21 ?
proCasp7 act: -1; HIF act: 0; GAA850 FXN act: 1; Neddylation inh: -1; Calb FLC: -3; procasp3 activ: 15

How did c1cc2c(cc1-c1csc(NNC3=NCCCCC3)n1)OCCO2 do in these assays?
proCasp7 act: -21; HIF act: 1; Calb FLC: 19; procasp3 activ: -24

Results for COc1ccc(NC(=O)COC(=O)c2ccc(S(=O)(=O)N(C)c3ccccc3OC)cc2)cc1 ?
GAA850 FXN act: -1; Neddylation inh: -11

How did CC(C)(C)NC(=O)COC(=O)c1ccc(Cl)nc1 do in these assays?
proCasp7 act: 6; HIF act: 71*; GAA850 FXN act: -1; Neddylation inh: -5; Calb FLC: 23; procasp3 activ: 1

How did Cc1ccc(S(=O)(=O)N2CCOCC2)cc1NC(=O)COC(=O)c1ccc(Br)o1 do in these assays?
GAA850 FXN act: 0; Neddylation inh: -18

Results for CCCCC1Cc2[nH]c(=S)[nH]c(=O)c2C(C(C)C)O1 (stereo not drawn) ?
Neddylation inh: -188

Results for CCOc1ccc2[nH]c(=O)c(CN(Cc3cccs3)C(CC)c3nnnn3C(C)(C)CC)cc2c1 (stereo not drawn) ?
HIF act: 2; GAA850 FXN act: 3; Neddylation inh: 45*; Calb FLC: 12; Neddyl conf: inactive

Results for CCc1nn2c(N(C)CCO)cc(C)nc2c1-c1ccc(F)cc1 ?
proCasp7 act: 8; HIF act: 0; GAA850 FXN act: -1; Neddylation inh: 44*; Calb FLC: -3; procasp3 activ: 8; Neddyl conf: inactive

What do the screens show for `COc1cccc(NC(=S)N/N=C2\CC(C)(C)Oc3ccc(O)cc32)c1`?
proCasp7 act: -12; HIF act: -1; GAA850 FXN act: -2; Neddylation inh: 43*; Calb FLC: -13; procasp3 activ: -6; Neddyl conf: inactive

Results for Cc1cccc(N2C(N)=C(C#N)C(C#N)(C#N)C2c2ccccc2)c1 (stereo not drawn) ?
proCasp7 act: 11; HIF act: 0; GAA850 FXN act: 3; Calb FLC: 9; procasp3 activ: 3

How did Cc1ccccc1OCc1n(CC(=O)OC2CC(C)CCC2C(C)C)c2ccccc2[n+]1C (stereo not drawn) do in these assays?
proCasp7 act: -3; HIF act: -1; GAA850 FXN act: -1; Neddylation inh: 0; Calb FLC: 99*!; procasp3 activ: -11

How did Cc1cc(-c2nnnn2-c2ccc(F)cc2)no1 do in these assays?
proCasp7 act: -1; GAA850 FXN act: 1; Neddylation inh: -2; Calb FLC: -7; procasp3 activ: 1
